Published values from different studies.
Protocols differ between the studies behind these lines.
MMP2: 72 kDa type IV collagenase (MMP2, Homo sapiens, UniProt P08253)
CNR2: Cannabinoid receptor 2 (CNR2, Homo sapiens, UniProt P34972)
SETD7: Histone-lysine N-methyltransferase SETD7 (SETD7, Homo sapiens, UniProt Q8WTS6)
SLC10A2: Ileal sodium/bile acid cotransporter (SLC10A2, Homo sapiens, UniProt Q12908)
HSD11B1: 11-beta-hydroxysteroid dehydrogenase 1 (HSD11B1, Homo sapiens, UniProt P28845)

O=C(O)c1ncccc1O — inhibition (MMP2; enzyme activity, inhibitor, fluorescence; 1 mM): ~50%
O=C(c1ccc(Cl)cc1)N(Cc1ccccc1)C1CCCCC1 — inhibition (CNR2; cell-free assay; 10 µM): 41.6%
O=C1c2c(O)cccc2Cc2cccc(O)c21 — inhibition (SETD7; cell-free assay; 10 µM): 8%
CC(C)c1ncccc2nc(N)nc1-2 — inhibition (MMP2; enzyme activity, inhibitor; 50 µM): 52%
C[C@H]1C[C@@H]2[C@H]([C@@H](O)C[C@@]3(C)[C@H]2CC[C@]3(O)C(=O)CO)[C@@]2(C)C=CC(=O)C=C12 — inhibition (SLC10A2; transporter uptake, inhibitor, radiometric; 1 mM): < 10%
CCN(c1cc(C#CCN2CCOCC2)cc(C(=O)NCc2c(C)cc(C)[nH]c2=O)c1C)[C@H]1CC[C@H](N(C)CCOC)CC1 — inhibition (Histone-lysine N-methyltransferase SUV39H1 (SUV39H1, Homo sapiens, UniProt O43463); enzyme activity, inhibitor; 1 µM): 11%
CN1CCC(=C2c3ccccc3Sc3ccccc32)CC1 — inhibition (SETD7; cell-free assay; 10 µM): 41%
CN1CC(Oc2cnc(C#N)cc2-c2ccn3nc(NC(=O)C4CC4)cc3c2)C1 — inhibition (Phosphatidylinositol 5-phosphate 4-kinase type-2 alpha (PIP4K2A, Homo sapiens, UniProt P48426); enzyme activity, inhibitor; 1 µM): 3%
CCOC(=O)C1=C(COCCN)NC(C)=C(C(=O)OC)C1c1ccccc1Cl (centres unmarked) — inhibition (SLC10A2; transporter uptake, inhibitor, radiometric; 1 mM): 95.5%
O=C(Oc1cc(O)cc2c1C[C@@H](OC(=O)c1cc(O)c(O)c(O)c1)[C@@H](c1cc(O)c(O)c(O)c1)O2)c1cc(O)c(O)c(O)c1 — inhibition (SETD7; cell-free assay; 10 µM): 28%
Ic1cccc2cnccc12 — inhibition (Protein mono-ADP-ribosyltransferase PARP6 (PARP6, Homo sapiens, UniProt Q2NL67); enzyme activity, inhibitor; 10 µM): 11%
C=CC1=C(C)c2cc3[nH]c(cc4nc(cc5[nH]c(cc1n2)c(C)c5CCC(=O)O)C(CCC(=O)O)=C4C)c(C)c3C=C — inhibition (SETD7; cell-free assay; 10 µM): 34%
COc1ccc(-n2nc(OCCCN3CCCCC3)ccc2=O)cc1 — inhibition (CNR2; ligand displacement; 1 µM): 33.1%
COc1cc(NC(C)=O)c(Cl)cc1C(=O)Nc1nccs1 — inhibition (Beta-2 adrenergic receptor (ADRB2, Homo sapiens, UniProt P07550); cell-free assay; 10 µM): -8.3%
CN(C)CCCN1c2ccccc2Sc2ccc(Cl)cc21 — inhibition (HSD11B1; enzyme activity, inhibitor; 20 µM, lysate): < 40%
CN1CCCCC1CCN1c2ccccc2Sc2ccc([S+](C)[O-])cc21 (centres unmarked) — inhibition (SLC10A2; transporter uptake, inhibitor, radiometric; 1 mM): 73.6%
Cc1cc(O)c(C=O)c2c1C(=O)Oc1c(C)c(O)c3c(c1O2)C(O)OC3=O (centres unmarked) — inhibition (SETD7; cell-free assay; 10 µM): 0%
Oc1cccc(Nc2nc(-c3ccc(F)cc3F)cs2)c1 — inhibition (CNR2; cell-free assay; 10 µM): 35.3%
CC(C)c1c(C(=O)Nc2ccccc2)c(-c2ccccc2)c(-c2ccc(F)cc2)n1CC[C@@H](O)C[C@@H](O)CC(=O)O — inhibition (HSD11B1; enzyme activity, inhibitor; 20 µM, lysate): < 40%
O=C1C=C2CC3(O)COc4c(ccc(O)c4O)C3=C2C=C1O (centres unmarked) — inhibition (SETD7; cell-free assay; 10 µM): 28%
CN(C)C1CCN(CC#Cc2nn(C3CCCC3)c3nc(NCc4ccccc4)ncc23)C1 (centres unmarked) — inhibition (Casein kinase I isoform alpha (CSNK1A1, Homo sapiens, UniProt P48729); enzyme activity, inhibitor, FRET; 10 µM): 1%
CC(C)(C#N)c1cc(Cn2cncn2)cc(C(C)(C)C#N)c1 — inhibition (SLC10A2; transporter uptake, inhibitor, radiometric; 1 mM): 36.8%
CCCCC(CC)CNC(=N)NC(=N)NCCCCCCNC(=N)NC(=N)NCC(CC)CCCC (centres unmarked) — inhibition (SETD7; cell-free assay; 10 µM): -110%
C=C(CC)C(=O)c1ccc(OCC(=O)O)c(Cl)c1Cl — inhibition (HSD11B1; enzyme activity, inhibitor; 20 µM, lysate): < 40%
NS(=O)(=O)c1cc2c(cc1Cl)NC(C(Cl)Cl)NS2(=O)=O (centres unmarked) — inhibition (SLC10A2; transporter uptake, inhibitor, radiometric; 1 mM): 44.7%
Cc1ccc(Nc2nccc(N(C)c3ccc4c(C)n(C)nc4c3)n2)cc1S(N)(=O)=O — inhibition (G protein-coupled receptor kinase 5 (GRK5, Homo sapiens, UniProt P34947); enzyme activity, inhibitor; 0.3 µM): -6%
C[C@@H](O)[C@H]1C(=O)N2C(C(=O)O)=C(S[C@@H]3CN[C@H](C(=O)N(C)C)C3)[C@H](C)[C@H]12 — inhibition (SLC10A2; transporter uptake, inhibitor, radiometric; 1 mM): < 10%
Cc1cc(-c2ccc(/N=N/c3ccc4c(S(=O)(=O)O)cc(S(=O)(=O)O)c(N)c4c3O)c(C)c2)ccc1/N=N/c1ccc2c(S(=O)(=O)O)cc(S(=O)(=O)O)c(N)c2c1O — inhibition (SETD7; cell-free assay; 10 µM): 101%
CCCN(CCC)S(=O)(=O)c1ccc(C(=O)O)cc1 — inhibition (SLC10A2; transporter uptake, inhibitor, radiometric; 1 mM): 47.4%
N#Cc1cc(Cn2c(N3CCCC3)nc3ccccc32)ccc1F — inhibition (D(1B) dopamine receptor (DRD5, Homo sapiens, UniProt P21918); ligand displacement; 10 µM): 48.7%
Cc1cn([C@H]2C[C@H](N=[N+]=[N-])[C@@H](CO)O2)c(=O)[nH]c1=O — inhibition (SLC10A2; transporter uptake, inhibitor, radiometric; 1 mM): < 10%
CC(=O)N[C@H]1CSSC[C@@H](C(=O)N[C@@H](Cc2c[nH]c3ccccc23)C(N)=O)NC(=O)[C@H](Cc2ccccc2)NC(=O)[C@H](CCCNC(=N)N)NC1=O — inhibition (Melanocortin receptor 5 (MC5R, Homo sapiens, UniProt P33032); ligand displacement, radioligand; 10 µM, 40 min): 0%
